Assay results published in ChEMBL document CHEMBL3994613, “Diaryltriazenes as antibacterial agents against methicillin resistant Staphylococcus aureus (MRSA) and Mycobacterium smegmatis” (Eur J Med Chem, 2017).
Converted amounts (≈) assume the structure as drawn.

Experiments:
[1] = test system: Escherichia coli; experiment: Antibacterial activity against Escherichia coli DH10beta harboring pHuLUC3 after 18 to 20 hrs by microdilution method; assay type: functional
Outline: (§1)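 EUCAST broth microdilution in LB broth. Inoculum prepared by direct colony suspension from 20–24 h LB agar (E. coli DH10β) or 5% sheep blood BHI agar (MRSA USA300) growth. Final inoculum 2×10^4 CFU/mL, 18–20 h aerobic at 37 °C, growth read on a plate reader, at least duplicate.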

[2] = test system: Escherichia coli; experiment: Bactericidal activity against Escherichia coli DH10beta harboring pHuLUC3 after 18 to 20 hrs by microdilution method; assay type: functional; outline: as §1
[3] = test system: Mycolicibacterium smegmatis; experiment: Bactericidal activity against Mycobacterium smegmatis MC2 155 after 96 hrs by microdilution method; assay type: functional; conditions: str. MC2 155, 96 h
Outline: (§2)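 Microdilution in TSB broth. Inoculum from colonies grown 96 h on TSA, final 1×10^5 CFU/mL, aerobic 94–98 h at 37 °C, growth read on a plate reader, at least duplicate.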

[4] = test system: Staphylococcus aureus; experiment: Bactericidal activity against methicillin-resistant Staphylococcus aureus USA300 after 18 to 20 hrs by microdilution method; assay type: functional; outline: as §1
[5] = test system: Mycolicibacterium smegmatis; experiment: Antimycobacterial activity against Mycobacterium smegmatis MC2 155 after 94 to 98 hrs by microdilution method; assay type: functional; conditions: str. MC2 155; outline: as §2
[6] = test system: Saccharomyces cerevisiae; experiment: Antibacterial activity against Saccharomyces cerevisiae after 18 to 20 hrs by microdilution method
Outline: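 Microdilution in YEP broth against wild-type yeast grown on YEP agar. Final inoculum 1×10^5 CFU/mL. Read after 18–20 h aerobic incubation at 30 °C on plate reader, at least one duplicate.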

[7] = test system: Staphylococcus aureus; experiment: Antibacterial activity against methicillin-resistant Staphylococcus aureus USA300 after 18 to 20 hrs by microdilution method; assay type: functional; outline: as §1

Row | Compound | MIC [1] [µg/mL] | MBC [2] [µg/mL] | MBC [3] [µg/mL] | MBC [4] [µg/mL] | MIC [5] [µg/mL] | MIC [6] [µg/mL] | MIC [7] [µg/mL]
1 | COC(=O)N(/N=N/c1ccc([N+](=O)[O-])cc1Cl)c1ccc([N+](=O)[O-])cc1Cl | 64 (≈ 155 µM) | 128 (≈ 309 µM) | > 128 | 32 (≈ 77.3 µM) | 128 (≈ 309 µM) | > 128 | 32 (≈ 77.3 µM)
2 | O=C(c1ccccc1C(F)(F)F)N(/N=N/c1ccc([N+](=O)[O-])cc1C(F)(F)F)c1ccc([N+](=O)[O-])cc1C(F)(F)F | 128 (≈ 215 µM) | 128 (≈ 215 µM) | – | – | > 128 | > 128 | > 128
3 | Clc1ccc(Cl)c(/N=N/Nc2cc(Cl)ccc2Cl)c1 | > 128 | – | – | – | > 128 | > 128 | > 128
4 | CC(=O)N(/N=N/c1ccc([N+](=O)[O-])cc1)c1ccc([N+](=O)[O-])cc1 | 64 (≈ 194 µM) | 128 (≈ 389 µM) | – | – | > 128 | > 128 | > 128
5 | CC(=O)N(/N=N/c1ccc([N+](=O)[O-])cc1Cl)c1ccc([N+](=O)[O-])cc1Cl | 64 (≈ 161 µM) | > 128 | > 128 | 4 (≈ 10 µM) | 16 (≈ 40.2 µM) | > 128 | 4 (≈ 10 µM)
6 | O=C(c1ccccc1)N(/N=N/c1ccc([N+](=O)[O-])cc1Cl)c1ccc([N+](=O)[O-])cc1Cl | 32 (≈ 69.5 µM) | 32 (≈ 69.5 µM) | > 128 | 32 (≈ 69.5 µM) | 128 (≈ 278 µM) | > 128 | 32 (≈ 69.5 µM)
7 | O=C(c1ccccc1F)N(/N=N/c1ccc([N+](=O)[O-])cc1Br)c1ccc([N+](=O)[O-])cc1Br | 128 (≈ 226 µM) | 128 (≈ 226 µM) | – | – | > 128 | > 128 | > 128
8 | O=C(c1ccccc1C(F)(F)F)N(/N=N/c1ccc([N+](=O)[O-])cc1Br)c1ccc([N+](=O)[O-])cc1Br | 64 (≈ 104 µM) | 64 (≈ 104 µM) | – | – | > 128 | > 128 | > 128
9 | O=C(c1cccc(C(F)(F)F)c1)N(/N=N/c1ccc([N+](=O)[O-])cc1Br)c1ccc([N+](=O)[O-])cc1Br | 32 (≈ 51.9 µM) | 64 (≈ 104 µM) | > 128 | 8 (≈ 13 µM) | 128 (≈ 207 µM) | > 128 | 8 (≈ 13 µM)
10 | O=C(c1ccc(F)cc1)N(/N=N/c1ccc([N+](=O)[O-])cc1Br)c1ccc([N+](=O)[O-])cc1Br | 64 (≈ 113 µM) | 64 (≈ 113 µM) | – | – | > 128 | > 128 | > 128
11 | CC(=O)OCC(=O)N(/N=N/c1ccc([N+](=O)[O-])cc1Br)c1ccc([N+](=O)[O-])cc1Br | 64 (≈ 117 µM) | 64 (≈ 117 µM) | – | 16 (≈ 29.4 µM) | > 128 | > 128 | 8 (≈ 14.7 µM)
12 | O=C(c1ccccc1F)N(/N=N/c1ccc([N+](=O)[O-])cc1Cl)c1ccc([N+](=O)[O-])cc1Cl | 64 (≈ 134 µM) | 128 (≈ 268 µM) | – | – | > 128 | > 128 | > 128
13 | O=C(c1ccccc1C(F)(F)F)N(/N=N/c1ccc([N+](=O)[O-])cc1Cl)c1ccc([N+](=O)[O-])cc1Cl | 64 (≈ 121 µM) | 128 (≈ 242 µM) | – | – | > 128 | > 128 | > 128
14 | O=C(c1cccc(C(F)(F)F)c1)N(/N=N/c1ccc([N+](=O)[O-])cc1Cl)c1ccc([N+](=O)[O-])cc1Cl | 32 (≈ 60.6 µM) | 64 (≈ 121 µM) | > 128 | 8 (≈ 15.1 µM) | 32 (≈ 60.6 µM) | > 128 | 8 (≈ 15.1 µM)
15 | O=C(c1ccc(C(F)(F)F)cc1)N(/N=N/c1ccc([N+](=O)[O-])cc1Cl)c1ccc([N+](=O)[O-])cc1Cl | 64 (≈ 121 µM) | 128 (≈ 242 µM) | > 128 | 8 (≈ 15.1 µM) | 16 (≈ 30.3 µM) | > 128 | 8 (≈ 15.1 µM)
16 | O=C(c1cccc(F)c1)N(/N=N/c1ccc([N+](=O)[O-])cc1Cl)c1ccc([N+](=O)[O-])cc1Cl | 64 (≈ 134 µM) | 64 (≈ 134 µM) | – | 16 (≈ 33.5 µM) | > 128 | > 128 | 16 (≈ 33.5 µM)
17 | Fc1ccc(/N=N/Nc2ccc(F)cc2C(F)(F)F)c(C(F)(F)F)c1 | > 128 | – | – | – | > 128 | > 128 | > 128
18 | O=C(c1cccnc1)N(/N=N/c1ccc([N+](=O)[O-])cc1Cl)c1ccc([N+](=O)[O-])cc1Cl | 32 (≈ 69.4 µM) | 32 (≈ 69.4 µM) | 128 (≈ 278 µM) | 32 (≈ 69.4 µM) | 64 (≈ 139 µM) | > 128 | 32 (≈ 69.4 µM)
19 | O=C(c1ccncc1)N(/N=N/c1ccc([N+](=O)[O-])cc1)c1ccc([N+](=O)[O-])cc1 | 16 (≈ 40.8 µM) | 32 (≈ 81.6 µM) | – | 128 (≈ 326 µM) | > 128 | > 128 | 128 (≈ 326 µM)
20 | O=C(CCl)N(/N=N/c1ccc([N+](=O)[O-])cc1Br)c1ccc([N+](=O)[O-])cc1Br | 64 (≈ 123 µM) | 128 (≈ 245 µM) | – | – | > 128 | > 128 | > 128
21 | O=C(c1cccnc1)N(/N=N/c1ccc([N+](=O)[O-])cc1Br)c1ccc([N+](=O)[O-])cc1Br | 16 (≈ 29.1 µM) | 32 (≈ 58.2 µM) | 128 (≈ 233 µM) | 32 (≈ 58.2 µM) | 64 (≈ 116 µM) | > 128 | 32 (≈ 58.2 µM)
22 | O=C(CCl)N(/N=N/c1ccc(C(F)(F)F)cc1C(F)(F)F)c1ccc(C(F)(F)F)cc1C(F)(F)F | – | – | – | > 128 | – | > 128 | > 128
23 | O=C(c1cccnc1)N(/N=N/c1ccc([N+](=O)[O-])cc1F)c1ccc([N+](=O)[O-])cc1F | 128 (≈ 299 µM) | > 128 | – | 64 (≈ 149 µM) | > 128 | > 128 | 64 (≈ 149 µM)
24 | FC(F)(F)c1ccc(/N=N/Nc2ccc(C(F)(F)F)cc2C(F)(F)F)c(C(F)(F)F)c1 | – | – | – | – | – | > 128 | > 128
25 | O=C(CCl)N(/N=N/c1ccc(Cl)cc1C(F)(F)F)c1ccc(Cl)cc1C(F)(F)F | – | – | – | > 128 | – | > 128 | > 128
26 | O=C(c1cccnc1)N(/N=N/c1ccc([N+](=O)[O-])c(C(F)(F)F)c1)c1ccc([N+](=O)[O-])c(C(F)(F)F)c1 | 32 (≈ 60.6 µM) | 64 (≈ 121 µM) | > 128 | 4 (≈ 7.57 µM) | 64 (≈ 121 µM) | > 128 | 4 (≈ 7.57 µM)
27 | Ic1ccccc1/N=N/Nc1ccccc1I | > 128 | – | – | – | > 128 | > 128 | > 128
28 | O=C(c1cccnc1)N(/N=N/c1ccc([N+](=O)[O-])cc1)c1ccc([N+](=O)[O-])cc1 | 8 (≈ 20.4 µM) | 16 (≈ 40.8 µM) | – | 128 (≈ 326 µM) | > 128 | > 128 | 64 (≈ 163 µM)
29 | O=C(c1ccncc1)N(/N=N/c1ccc([N+](=O)[O-])cc1F)c1ccc([N+](=O)[O-])cc1F | > 128 | – | – | 32 (≈ 74.7 µM) | > 128 | > 128 | 32 (≈ 74.7 µM)
